Results taken from ChEMBL document CHEMBL1135831, “Expansion of structure-activity studies of piperidine analogues of 1-[2-(diphenylmethoxy)ethyl]-4-(3-phenylpropyl)piperazine (GBR 12935) compounds by altering substitutions in the N-benzyl moiety and behavioral pharmacology of selected molecules” (J Med Chem, 2002).

What was measured:
[1] = target: Monoamine transporters; Norepininephrine & dopamine (Rattus norvegicus) (UniProt P23977+Q9WTR4); test: Selectivity ratio against dopamine and norepinephrine transporter binding; assay type: protein assay
Outline: (§1)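 Ratio of radioligand binding values: SERT ([³H]citalopram) or NET ([³H]nisoxetine) over DAT ([³H]WIN 35,428). Binding 0–4 °C, 2 h (DAT, SERT) or 3 h (NET), final Na⁺ 30 mM (DAT, SERT) or 225 mM (NET); each value from three independent experiments in triplicate.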

[2] = target: Monoamine transporters; serotonin & dopamine (Rattus norvegicus) (UniProt P31652+P23977); test: Relative binding to serotonin and dopamine transporters; assay type: protein assay; outline: as §1
[3] = target: Sodium-dependent dopamine transporter (Rattus norvegicus, UniProt P23977); test: Inhibition of 3[H] WIN-35 428 binding to Dopamine transporter (DAT)
[4] = Selectivity ratio 3[H]DA uptake /DAT binding
[5] = target: Sodium-dependent serotonin transporter (Rattus norvegicus, UniProt P31652); test: Inhibition of [3H]- citalopram binding to Serotonin transporter
[6] = target: Norepinephrine transporter (Rattus norvegicus, UniProt Q9WTR4); test: Inhibition of [3H]- […] binding to Norepinephrine transporter
Rattus norvegicus [7] = species on record: Rattus norvegicus; test: Concentration causing 50% Inhibition of [3H]- DA (Dopamine) uptake in rat striatal synaptosomes; assay type: functional; conditions: Brain
Rattus norvegicus [8] = species on record: Rattus norvegicus; test: Inhibition of [3H]- DA (Dopamine) uptake in rat striatal synaptosomes; assay type: functional; conditions: Brain

Chain of Sodium-dependent dopamine transporter (P23977 whole entry): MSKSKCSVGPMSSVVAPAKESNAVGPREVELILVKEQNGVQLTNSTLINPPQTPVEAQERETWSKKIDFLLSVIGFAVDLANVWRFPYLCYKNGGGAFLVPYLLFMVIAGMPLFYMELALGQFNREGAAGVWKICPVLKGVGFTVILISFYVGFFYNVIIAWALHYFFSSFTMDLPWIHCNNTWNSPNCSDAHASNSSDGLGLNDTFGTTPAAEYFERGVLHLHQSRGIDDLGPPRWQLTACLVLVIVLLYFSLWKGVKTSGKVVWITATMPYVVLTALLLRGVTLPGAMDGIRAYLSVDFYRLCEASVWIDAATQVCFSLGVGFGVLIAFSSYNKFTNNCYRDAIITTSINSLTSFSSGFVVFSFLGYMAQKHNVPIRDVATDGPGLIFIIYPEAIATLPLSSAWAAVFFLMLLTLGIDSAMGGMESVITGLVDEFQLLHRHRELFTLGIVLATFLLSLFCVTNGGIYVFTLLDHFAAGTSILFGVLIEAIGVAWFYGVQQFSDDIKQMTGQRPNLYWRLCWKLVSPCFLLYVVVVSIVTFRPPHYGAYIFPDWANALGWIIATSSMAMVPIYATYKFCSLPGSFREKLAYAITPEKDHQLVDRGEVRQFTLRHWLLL
Chain of Monoamine transporters; serotonin & dopamine (Rattus norvegicus) (P23977 whole entry, looked up): as the sequence (P23977 whole entry) above
Chain of Monoamine transporters; serotonin & dopamine (Rattus norvegicus) (P31652 whole entry, looked up): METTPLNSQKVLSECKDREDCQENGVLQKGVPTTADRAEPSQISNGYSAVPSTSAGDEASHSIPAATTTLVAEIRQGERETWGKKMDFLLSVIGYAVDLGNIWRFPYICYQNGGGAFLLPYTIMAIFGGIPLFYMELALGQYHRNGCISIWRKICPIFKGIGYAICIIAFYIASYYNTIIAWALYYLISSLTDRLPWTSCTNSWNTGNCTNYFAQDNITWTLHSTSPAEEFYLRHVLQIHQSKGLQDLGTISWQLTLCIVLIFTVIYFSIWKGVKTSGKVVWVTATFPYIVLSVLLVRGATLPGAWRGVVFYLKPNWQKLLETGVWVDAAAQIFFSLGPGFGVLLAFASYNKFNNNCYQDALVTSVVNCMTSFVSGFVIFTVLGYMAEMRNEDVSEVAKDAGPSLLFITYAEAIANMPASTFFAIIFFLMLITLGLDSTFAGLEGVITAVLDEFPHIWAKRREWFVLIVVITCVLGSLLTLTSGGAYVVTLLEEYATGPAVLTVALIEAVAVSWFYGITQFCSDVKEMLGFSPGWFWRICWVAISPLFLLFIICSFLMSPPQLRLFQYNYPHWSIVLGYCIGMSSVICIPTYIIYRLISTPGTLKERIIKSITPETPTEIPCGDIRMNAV
Chain of Sodium-dependent serotonin transporter (P31652 whole entry): as the sequence (P31652 whole entry, looked up) above
Chain of Norepinephrine transporter (Q9WTR4 whole entry): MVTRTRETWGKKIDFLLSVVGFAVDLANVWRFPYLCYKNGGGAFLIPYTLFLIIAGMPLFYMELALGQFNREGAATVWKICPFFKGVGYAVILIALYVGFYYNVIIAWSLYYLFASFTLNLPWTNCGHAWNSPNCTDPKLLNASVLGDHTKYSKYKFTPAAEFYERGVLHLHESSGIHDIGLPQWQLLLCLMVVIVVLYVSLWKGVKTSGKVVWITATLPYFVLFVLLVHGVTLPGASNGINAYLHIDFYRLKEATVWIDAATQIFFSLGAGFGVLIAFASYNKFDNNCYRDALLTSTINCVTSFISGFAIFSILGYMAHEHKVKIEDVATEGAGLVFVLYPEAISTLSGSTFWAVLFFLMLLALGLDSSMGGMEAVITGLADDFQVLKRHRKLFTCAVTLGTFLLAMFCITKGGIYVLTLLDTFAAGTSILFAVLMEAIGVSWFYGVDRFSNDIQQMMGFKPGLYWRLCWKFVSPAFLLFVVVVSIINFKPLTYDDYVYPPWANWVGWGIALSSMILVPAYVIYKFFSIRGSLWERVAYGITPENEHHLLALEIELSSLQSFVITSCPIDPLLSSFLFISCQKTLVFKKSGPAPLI

Row | SMILES | Ratio [1] | Ratio [2] | IC50 [3] [nM] | Ratio [4] | IC50 [5] [nM] | IC50 [6] [nM] | IC50 (Rattus norvegicus [7]) [nM] | IC50 (Rattus norvegicus [8]) [nM]
1 | C#Cc1ccc(CN2CCC(CCOC(c3ccccc3)c3ccccc3)CC2)cc1 | 180 | 250 | 4.1 | 1.2 | 1040 | 760 | 4.81 | 
2 | Oc1ccc(CN2CCC(CCOC(c3ccccc3)c3ccccc3)CC2)cc1 | 14 | 18 | 240 |  | 4330 | 3340 |  | 
3 | C=Cc1ccc(CN2CCC(CCOC(c3ccccc3)c3ccccc3)CC2)cc1 | 240 | 500 | 2.96 | 0.36 | 1470 | 715 | 1.08 | 
4 | C=C(C)c1ccc(CN2CCC(CCOC(c3ccccc3)c3ccccc3)CC2)cc1 | 72 | 88 | 11.6 | 0.26 | 1030 | 832 | 3.1 | 
5 | Oc1cccc(CN2CCC(CCOC(c3ccccc3)c3ccccc3)CC2)c1 | 47 | 69 |  | 0.72 |  | 678 |  | 10.4
6 | COC(=O)c1ccc(CN2CCC(CCOC(c3ccccc3)c3ccccc3)CC2)cc1 |  | 110 | 8.23 | 0.23 | 924 |  | 1.94 | 
7 | CC#Cc1ccc(CN2CCC(CCOC(c3ccccc3)c3ccccc3)CC2)cc1 | 18 | 37 | 65.1 |  | 2410 | 1170 |  | 
8 | Ic1ccc(CN2CCC(CCOC(c3ccccc3)c3ccccc3)CC2)cc1 | 1200 | 3040 |  | 2.1 |  | 1150 | 2.01 | 
9 | COc1cccc(CN2CCC(CCOC(c3ccccc3)c3ccccc3)CC2)c1 | 24 | 55 |  | 0.34 | 1080 | 472 |  | 6.68
